Experimental data from ChEMBL document CHEMBL2163314, “Potent aminocyclitol glucocerebrosidase inhibitors are subnanomolar pharmacological chaperones for treating gaucher disease” (J Med Chem, 2012).

What was measured:
[1] = biological target: T1, Lysosomal acid glucosylceramidase (Homo sapiens, UniProt P04062); assay: Inhibition of lysosomal beta-glucosidase in human fibroblast using 4-methylumbelliferyl-beta-D-glucopyranoside as substrate preincubated for 24 hrs before substrate addition measured after 2 hrs by fluorometry
T1 sequence (P04062 whole entry): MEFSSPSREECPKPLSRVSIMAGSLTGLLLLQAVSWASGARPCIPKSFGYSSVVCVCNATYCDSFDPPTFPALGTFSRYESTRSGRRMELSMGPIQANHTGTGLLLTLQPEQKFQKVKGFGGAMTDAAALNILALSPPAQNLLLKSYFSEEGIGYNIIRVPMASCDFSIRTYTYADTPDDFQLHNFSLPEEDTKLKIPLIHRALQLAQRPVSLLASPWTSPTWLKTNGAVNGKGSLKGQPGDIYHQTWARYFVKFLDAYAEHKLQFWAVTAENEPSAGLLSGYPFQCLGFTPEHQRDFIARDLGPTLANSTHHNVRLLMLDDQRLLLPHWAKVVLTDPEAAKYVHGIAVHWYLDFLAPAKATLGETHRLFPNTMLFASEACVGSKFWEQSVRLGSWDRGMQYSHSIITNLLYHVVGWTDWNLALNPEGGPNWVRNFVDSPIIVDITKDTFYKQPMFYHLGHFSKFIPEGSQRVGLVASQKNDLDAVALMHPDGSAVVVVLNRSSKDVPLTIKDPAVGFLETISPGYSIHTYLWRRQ
Summary of the method: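 Wild-type human fibroblasts (DMEM, 10% FBS; passages 14–30) plated overnight, then compound in fresh medium for 24 h at 37 °C, 5% CO2. Intact washed monolayers given PBS plus 200 mM acetate pH 4.0 and 5 mM 4-MU-β-glucoside, 37 °C for 2 h. Stopped by lysis in glycine/NaOH pH 10.6. Fluorescence at 355/460 nm; triplicate.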

[2] = Agonist activity at glucosylceramidase […] mutant in lymphoblast obtained from Gaucher disease patient using 4-methylumbelliferyl-beta-D-glucopyranoside as substrate preincubated at 50 nM for 3 days measured 2 hrs post substrate addition by fluorescence assay relative to untreated control; type: functional, Homo sapiens
Summary of the method: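 Homozygous L444P GD type 2 patient-derived lymphoblasts (GM08752) in RPMI-1640 with 15% FBS, seeded at 2 × 10^5 cells/well and exposed to compound for 3 days. Cells were washed with PBS and sonicated in water. Homogenate was assayed with 6 mM 4-methylumbelliferyl-β-D-glucopyranoside in 0.1 M citrate phosphate, pH 5.2, with 0.25% taurocholate and 0.1% Triton X-100, for 2 h at 37 °C. Fluorescence read at 355/460 nm, normalized to untreated cells, triplicate.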

Row | Compound | IC50 [1] [nM] | fold change (FC) [2]
1 | CCCCCCCCCN[C@H]1[C@H](O)[C@@H](O)[C@H](O)[C@@H](O)[C@H]1OCCCCCCCCC.Cl | 4.3 | 
2 | CCCCCCCCCN[C@H]1[C@H](O)[C@@H](O)[C@H](O)[C@@H](O)[C@H]1OC.Cl |  | 1.4
